Test results as given in PMC6344890 (Journal of medicinal chemistry, 2018).

Experiments:
[1] = system: PC12 cells; assay: OGD neuroprotection concentration response, PrestoBlue; assay type: cell-based; conditions: 50 μM, OGD-exposed PC12 cells
Method in brief: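 Undifferentiated PC12 cells (passage 12–14) were plated overnight in DMEM/F12 with 5% FBS and 5% HS. They were given 1.5 h OGD in glucose-free HBSS under argon at 37 °C. Fresh growth medium with test compound (0.1, 1, 5, 10, 25, 50 µM) or DMSO followed, for 24 h at 37 °C. PrestoBlue (10%) was added for 30 min, and fluorescence was read at 560/590 nm. Results are % change versus vehicle control; non-OGD plates were included.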

[2] = molecular target: hERG (Homo sapiens, UniProt Q12809); assay: Psychoactive Drug Screening Program hERG binding; conditions: PDSP
[3] = Reactivity analysis with N-acetyl cysteine, HPLC-PDA; assay type: physicochemical; conditions: 250 μM compound, N-acetyl cysteine 5 mM, PBS 50 mM pH 7.4, 37 °C, 2 and 12 h
Method in brief: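 Test compound (250 µM) or N-ethylmaleimide (250 µM) was incubated with or without N-acetylcysteine (5 mM) in 50 mM PBS, pH 7.4, at 37 °C. Aliquots were taken at 2 and 12 h and analysed by HPLC-PDA. Peak areas at each analyte's UV λmax gave the relative abundance of remaining starting material.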

[4] = system: PC12 cells; assay: LC-MS/MS study of cell permeability; assay type: in vitro ADME; conditions: 25 μM, 24 h, control and OGD-treated PC12 cells
Method in brief: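 PC12 cells (1×10^6) were given 1.5 h OGD under argon at 37 °C, or kept without OGD on a control plate. They were then exposed to 25 µM test compound or vehicle for 24 h. Medium was collected, and cytosol was taken by lysis in HEPES/NP-40 buffer for 15 min at 0 °C and centrifuged. Samples were diluted in 2% formic acid and spiked with an analogue internal standard. Analysis was positive-ESI UPLC-MS/MS, with MRM peak areas normalised to the internal standard.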

[5] = assay type: in vivo; conditions: 20 mg/kg ip or po, mice
[6] = system: PC12 cells; assay: Oxygen glucose deprivation; assay type: cell-based; conditions: PC12-OGD primary assay, 1, 10, 25 μM
Method in brief: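 PC12 cells (passage 12–14, undifferentiated) were plated overnight in serum-containing DMEM/F12. They were deprived of glucose and oxygen for 1.5 h (glucose-free HBSS, argon, 37 °C). The medium was then replaced with growth medium containing test compound (1, 10, 25 µM) or DMSO for 24 h. MTT (0.5 mg/mL) was added for 4 h and dissolved in DMSO, with absorbance read at 540 nm. Viability is % change versus vehicle control; mean ± SEM, n = 3, triplicate experiments; ANOVA with Dunnett's test.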

[7] = system: sGC signaling; assay: PC12-OGD assay with co-incubation of the sGC inhibitor ODQ, MTT readout; assay type: cell-based; conditions: ODQ 10 μM
Method in brief: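 This was the PC12 OGD protocol (90 min glucose-free HBSS under argon at 37 °C, then 24 h in growth medium with test compound), with ODQ (10 µM) co-incubated. Viability was read by MTT (0.5 mg/mL, 4 h, DMSO-solubilised, 540 nm) relative to vehicle control. Mean ± SEM, n = 3, duplicate experiments; one-way ANOVA with Dunnett's test.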

[8] = system: CREB phosphorylation; assay: pCREB:tCREB ratio in forebrain by ELISA; assay type: in vivo, mice; conditions: 5a alone 20 mg/kg ip or po, 1, 2 or 12 h
[9] = system: PC12 cells; assay: NO production as NO2− in the primary assay; assay type: cell-based
[10] = system: GABAA, serotonin receptors, dopamine receptors, and muscarinic and nicotinic acetylcholine receptors; assay: Psychoactive Drug Screening Program radioligand binding panel; conditions: PDSP, Supplementary Table 2
[11] = system: benzodiazepine (BZP) rat brain site; assay: Psychoactive Drug Screening Program binding, benzodiazepine; conditions: PDSP
[12] = molecular target: delta opioid receptor (Homo sapiens, UniProt P41143); assay: Psychoactive Drug Screening Program binding, delta opioid receptor; conditions: PDSP
[13] = system: male C57BL/6 mice; assay: Step-through passive avoidance; assay type: in vivo; conditions: scopolamine 1 mg/kg ip 30 min prior to training alone (negative control); vehicle-treated 270 ± 29 s; mean ± SEM

Chain of delta opioid receptor (P41143 whole entry): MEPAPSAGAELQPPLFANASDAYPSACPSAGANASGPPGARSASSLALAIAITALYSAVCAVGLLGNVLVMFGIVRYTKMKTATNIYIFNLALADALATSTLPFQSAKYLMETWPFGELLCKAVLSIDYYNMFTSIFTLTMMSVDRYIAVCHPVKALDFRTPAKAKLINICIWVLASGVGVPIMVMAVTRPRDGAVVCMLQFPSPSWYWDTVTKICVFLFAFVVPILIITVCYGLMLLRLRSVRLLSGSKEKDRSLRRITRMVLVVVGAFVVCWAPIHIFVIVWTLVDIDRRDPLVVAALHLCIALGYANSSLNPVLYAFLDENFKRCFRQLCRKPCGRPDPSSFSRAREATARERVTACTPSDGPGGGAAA
Chain of hERG (Q12809 whole entry): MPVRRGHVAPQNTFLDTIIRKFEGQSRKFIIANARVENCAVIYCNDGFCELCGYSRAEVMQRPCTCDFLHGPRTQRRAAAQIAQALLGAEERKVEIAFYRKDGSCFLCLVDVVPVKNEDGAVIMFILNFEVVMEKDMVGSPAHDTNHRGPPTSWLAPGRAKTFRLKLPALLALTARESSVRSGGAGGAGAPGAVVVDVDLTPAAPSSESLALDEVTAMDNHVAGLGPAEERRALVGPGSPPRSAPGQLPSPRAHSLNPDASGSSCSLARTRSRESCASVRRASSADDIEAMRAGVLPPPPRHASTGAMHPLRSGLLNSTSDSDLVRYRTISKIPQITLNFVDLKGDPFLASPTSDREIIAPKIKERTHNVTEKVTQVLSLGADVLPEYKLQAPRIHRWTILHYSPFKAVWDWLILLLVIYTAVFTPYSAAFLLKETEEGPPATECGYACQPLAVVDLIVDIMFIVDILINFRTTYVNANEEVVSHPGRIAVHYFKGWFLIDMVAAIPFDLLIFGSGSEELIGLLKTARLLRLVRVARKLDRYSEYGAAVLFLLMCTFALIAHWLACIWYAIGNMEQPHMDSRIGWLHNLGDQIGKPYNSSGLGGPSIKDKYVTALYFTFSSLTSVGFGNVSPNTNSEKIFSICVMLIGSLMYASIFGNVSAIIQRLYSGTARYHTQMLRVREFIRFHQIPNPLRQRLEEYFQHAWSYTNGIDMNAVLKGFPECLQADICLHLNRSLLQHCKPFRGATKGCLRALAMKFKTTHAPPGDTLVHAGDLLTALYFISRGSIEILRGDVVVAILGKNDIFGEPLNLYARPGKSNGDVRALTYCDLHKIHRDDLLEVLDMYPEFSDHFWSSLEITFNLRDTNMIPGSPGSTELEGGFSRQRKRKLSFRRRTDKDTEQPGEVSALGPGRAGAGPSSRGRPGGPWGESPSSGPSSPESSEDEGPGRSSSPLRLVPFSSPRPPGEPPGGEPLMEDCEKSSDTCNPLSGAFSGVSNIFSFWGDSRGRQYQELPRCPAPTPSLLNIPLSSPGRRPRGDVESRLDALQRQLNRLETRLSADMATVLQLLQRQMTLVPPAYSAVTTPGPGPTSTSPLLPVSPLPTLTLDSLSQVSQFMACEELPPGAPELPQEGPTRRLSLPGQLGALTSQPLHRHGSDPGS

In the case of `CC1CCN(Cc2no[n+]([O-])c2-c2ccc(F)cc2)CC1` [Furoxan 5a, 3-(4-Fluorophenyl)-4-((4-methylpiperidin-1-yl)methyl)-1,2,5-oxadiaozle 2-Oxide], the “toxicity at the highest concentration tested” value [1] is reported as “no toxicity was observed”, the hERG binding [2] is reported as “No hERG binding was observed” and the “reactivity with excess thiol” value [3] is reported as “negligible reactivity”. The “distribution between media (supernatant) and cytosol” value [4] was “found in greatest amounts in the cytosol”, the “presence in forebrain and plasma after 12 h” value [5] was “detectable levels after 12 h” and the “neuroprotection (in words)” value [6] was “noticeable neuroprotective activity”. For the same molecule, the “neuroprotective effects on co-incubation with ODQ” value [7] was “completely blocked”, the “effect on pCREB (pCREB:tCREB ratio), forebrain” value [8] was “no effect on pCREB was observed” and the “NO production in the form of NO2−” value [9] was “negligible NO production”. The “interference with radioligand binding, receptor panel” value [10] was “does not interfere with binding of any radioligands for all receptors screened”.
In the case of `CC1CCN(Cc2no[n+]([O-])c2-c2ccc(Br)cc2)CC1` [Furoxan 5c, 3-(4-Bromophenyl)-4-((4-methylpiperdin-1-yl)methyl)-1,2,5-oxadiazole 2-Oxide], the “neuroprotection (in words)” value [6] is reported as “noticeable neuroprotective activity”.
In the case of `CC1CCN(Cc2no[n+]([O-])c2-c2ccc(OC(F)F)cc2)CC1` [Furoxan 5d, 3-(4-(Difluoromethoxy)phenyl)-4-((4-methylpiperidin-1-yl)-methyl)-1,2,5-oxadiazole 2-Oxide], the “neuroprotection (in words)” value [6] is reported as “noticeable neuroprotective activity”.
In the case of `[2H]C1([2H])CC(C)CC([2H])([2H])N1Cc1no[n+]([O-])c1-c1ccc(F)cc1` [Furoxan 7a, 3-(4-Fluorophenyl)-4-((4-methylpiperidin-1-yl-2,2,6,6-d4)methyl)-1,2,5-oxadiazole 2-Oxide], the “distribution between media (supernatant) and cytosol” value [4] is reported as “found in greatest amounts in the cytosol”, the “neuroprotection (in words)” value [6] is reported as “no neuroprotective effects” and the “inhibition of binding at the benzodiazepine (BZP) rat brain site” value [11] is reported as “significantly inhibited binding”. The “inhibition of binding at the delta opioid receptor” value [12] was “significantly inhibited binding”.
With `CCN1C(=O)C=CC1=O` [NEM, N-ethylmaleimide, reference compound] the “reactivity with excess thiol” value [3] was “complete reaction”.
For `CN1[C@@H]2C[C@@H](OC(=O)[C@H](CO)c3ccccc3)C[C@H]1[C@@H]1O[C@@H]12` [Scopolamine], the “latency to enter the dark compartment 24 h after training” value [13] was 63.5 ± 30 s.
